# Assay results reported in ChEMBL document CHEMBL4339255, “Dimeric Pyranonaphthoquinone Glycosides with Anti-HIV and Cytotoxic Activities from a Soil-Derived Streptomyces” (J Nat Prod, 2019).
# How the values were obtained:
# MCF7 = experiment: Cytotoxicity in human MCF7 cells assessed as reduction in cell viability incubated for 72 hrs by MTS assay; assay type: functional, cell-based; conditions: MCF7, 72 h
# In short: (§1)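 Cells plated at 5 × 10^3 per well, left 24 h, then given a range of sample concentrations from DMSO solutions, in triplicate; DMSO-only negative controls, paclitaxel and cisplatin positive controls. After 72 h exposure, MTS added for 2 h at 37 °C, absorbance read at 492 nm, IC50 by the Reed and Muench method.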
# HL-60 = experiment: Cytotoxicity in human HL60 cells assessed as reduction in cell viability incubated for 72 hrs by MTS assay; assay type: functional, cell-based; conditions: HL-60, 72 h; in short: as §1
# [1] = Toxicity in human C8166 cells assessed as reduction in cell viability incubated for 72 hrs by MTT assay; assay type: cell-based
# [2] = Therapeutic index, ratio of CC50 for toxicity in C8166 cells to EC50 for antiviral activity against HIV1 3B infected in human C8166 cells; assay type: cell-based; conditions: read-out: Ratio CC50/EC50
# [3] = tested on: Human immunodeficiency virus 1; experiment: Antiviral activity against HIV1 3B infected in human C8166 cells assessed as inhibition of syncytial cell formation incubated for 72 hrs; assay type: functional, organism-based; conditions: Human immunodeficiency virus 1, 3B, C8166, 72 h
Structure (SMILES),IC50 (MCF7) [µM],IC50 (HL-60) [µM],CC50 at 72 h [1] [µM],selectivity ratio [2],EC50 [3] [µM]
COC(=O)C[C@H]1C[C@@]2(S[C@@]34C[C@H](CC(=O)O[C@H]5O[C@@H](C(=O)OC)[C@H](O)[C@@H](O)[C@@H]5O)O[C@@H](C)[C@@]3(O)C(=O)c3c(O)cccc3C4=O)C(=O)c3cccc(O)c3C(=O)[C@]2(O)[C@H](C)O1,3.4,16.1,–,–,–
COC(=O)C[C@H]1C[C@@]2(S[C@@]34C[C@H](CC(=O)OC)O[C@@H](C)[C@@]3(O)C(=O)c3c(O[C@H]5O[C@@H](C(=O)O)[C@H](O)[C@@H](O)[C@@H]5O)cccc3C4=O)C(=O)c3cccc(O)c3C(=O)[C@]2(O)[C@H](C)O1,–,–,> 100,> 2.2,44.7
COC(=O)C[C@H]1C[C@@]2(S[C@@]34C[C@H](CC(=O)O[C@H]5O[C@@H](C(=O)O)[C@H](O)[C@@H](O)[C@@H]5O)O[C@@H](C)[C@@]3(O)C(=O)c3c(O)cccc3C4=O)C(=O)c3cccc(O)c3C(=O)[C@]2(O)[C@H](C)O1,–,–,52,5.4,9.6
COC(=O)C[C@H]1C[C@@]2(S[C@@]34C[C@H](CCO[C@H]5O[C@@H](C(=O)OC)[C@H](O)[C@@H](O)[C@@H]5O)O[C@@H](C)[C@@]3(O)C(=O)c3c(O)cccc3C4=O)C(=O)c3cccc(O)c3C(=O)[C@]2(O)[C@H](C)O1,3.4,14.9,36.4,4.2,8.6
COC(=O)C[C@H]1C[C@@]2(S[C@@]34C[C@H](CC(=O)O[C@H]5OC(C(=O)O)=C[C@@H](O)[C@@H]5O)O[C@@H](C)[C@@]3(O)C(=O)c3c(O)cccc3C4=O)C(=O)c3cccc(O)c3C(=O)[C@]2(O)[C@H](C)O1,1.4,9.9,63.7,22.5,2.8
COC(=O)C[C@H]1C[C@@]2(S[C@@]34C[C@H](CCO[C@H]5O[C@@H](C(=O)O)[C@H](O)[C@@H](O)[C@@H]5O)O[C@@H](C)[C@@]3(O)C(=O)c3c(O)cccc3C4=O)C(=O)c3cccc(O)c3C(=O)[C@]2(O)[C@H](C)O1,–,–,56.4,5.9,9.6
Nc1ccn([C@@H]2CS[C@H](CO)O2)c(=O)n1 [LAMIVUDINE],–,–,> 1000,> 2910,0.3
CC(=O)O[C@H]1C(=O)[C@@]2(C)[C@H]([C@H](OC(=O)c3ccccc3)[C@]3(O)C[C@H](OC(=O)[C@H](O)[C@@H](NC(=O)c4ccccc4)c4ccccc4)C(C)=C1C3(C)C)[C@]1(OC(C)=O)CO[C@@H]1C[C@@H]2O [PACLITAXEL],< 0.008,< 0.008,–,–,–
